In ChEMBL document CHEMBL1649574, “Prevalence and characterization of heterogeneous vancomycin-intermediate Staphylococcus aureus isolates from 14 cities in China” (2009):
Values after ≈ are worked out from the molar mass of the structure shown.

What was measured:
Staphylococcus aureus [1] = assay: Antimicrobial activity against heterogeneous vancomycin-intermediate Staphylococcus aureus by broth microdilution method; format: functional
Procedure, shortened: (§1)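 Daptomycin MICs on the blood MRSA isolates were done by broth microdilution. The broth was supplemented with calcium chloride to a final calcium of 50 mg/liter, confirmed by biochemical analysis. Isolates were grouped by PAP-AUC ratio relative to Mu3 (VSSA <0.9; hVISA 0.9 to 1.3; VISA ≥1.3).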

Staphylococcus aureus [2] = assay: Antimicrobial activity against vancomycin-intermediate Staphylococcus aureus by broth microdilution method
Staphylococcus aureus [3] = assay: Antimicrobial activity against heterogeneous vancomycin-intermediate Staphylococcus aureus assessed as intermediate isolates by broth microdilution method; format: functional
Procedure, shortened: (§2)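 Daptomycin MICs by broth microdilution in BBL broth with calcium chloride added to a final calcium of 50 mg/liter, checked by biochemical analysis. Tested on the 200 MRSA blood isolates, grouped as hVISA/VISA or VSSA by PAP-AUC ratio relative to Mu3.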

Staphylococcus aureus [4] = assay: Antimicrobial activity against heterogeneous vancomycin-intermediate Staphylococcus aureus assessed as susceptible isolates by broth microdilution method; format: functional; procedure, shortened: as §2
Staphylococcus aureus [5] = assay: Antimicrobial activity against heterogeneous vancomycin-intermediate Staphylococcus aureus assessed as growth inhibition at 0.25 times MIC; format: functional; set-up: scale not given: the % may be the effect or the level left
Staphylococcus aureus [6] = assay: Antimicrobial activity against heterogeneous vancomycin-intermediate Staphylococcus aureus assessed as growth inhibition at 0.125 times MIC; format: functional; set-up: scale not given: the % may be the effect or the level left
Staphylococcus aureus [7] = assay: Antimicrobial activity against vancomycin-susceptible Staphylococcus aureus by broth microdilution method; format: functional; procedure, shortened: as §1
Staphylococcus aureus [8] = assay: Antimicrobial activity against heterogeneous vancomycin-susceptible Staphylococcus aureus assessed as intermediate isolates by broth microdilution method; format: functional; procedure, shortened: as §2
Staphylococcus aureus [9] = assay: Antimicrobial activity against heterogeneous vancomycin-susceptible Staphylococcus aureus assessed as susceptible isolates by broth microdilution method; format: functional; procedure, shortened: as §2
Staphylococcus aureus [10] = assay: Antimicrobial activity against heterogeneous vancomycin-intermediate Staphylococcus aureus assessed as growth inhibition at 0.5 times MIC; format: functional; set-up: scale not given: the % may be the effect or the level left
Staphylococcus aureus [11] = assay: Antimicrobial activity against heterogeneous vancomycin-intermediate Staphylococcus aureus assessed as growth inhibition at MIC; format: functional; set-up: scale not given: the % may be the effect or the level left
Staphylococcus aureus [12] = assay: Antimicrobial activity against heterogeneous vancomycin-intermediate Staphylococcus aureus assessed as growth inhibition at 2 times MIC; format: functional; set-up: scale not given: the % may be the effect or the level left
Staphylococcus aureus [13] = assay: Antimicrobial activity against heterogeneous vancomycin-intermediate Staphylococcus aureus assessed as growth inhibition at 4 times MIC; format: functional; set-up: scale not given: the % may be the effect or the level left
Staphylococcus aureus [14] = assay: Antimicrobial activity against heterogeneous vancomycin-intermediate Staphylococcus aureus assessed as growth inhibition at 16 times MIC; format: functional; set-up: scale not given: the % may be the effect or the level left
Staphylococcus aureus [15] = assay: Antimicrobial activity against vancomycin-susceptible Staphylococcus aureus assessed as growth inhibition at 0.125 times MIC; format: functional; set-up: scale not given: the % may be the effect or the level left
Staphylococcus aureus [16] = assay: Antimicrobial activity against vancomycin-susceptible Staphylococcus aureus assessed as growth inhibition at 0.25 times MIC; format: functional; set-up: scale not given: the % may be the effect or the level left
Staphylococcus aureus [17] = assay: Antimicrobial activity against vancomycin-susceptible Staphylococcus aureus assessed as growth inhibition at 0.5 times MIC; format: functional; set-up: scale not given: the % may be the effect or the level left
Staphylococcus aureus [18] = assay: Antimicrobial activity against vancomycin-susceptible Staphylococcus aureus assessed as growth inhibition at MIC; format: functional; set-up: scale not given: the % may be the effect or the level left
Staphylococcus aureus [19] = assay: Antimicrobial activity against vancomycin-susceptible Staphylococcus aureus assessed as growth inhibition at 2 times MIC; format: functional; set-up: scale not given: the % may be the effect or the level left
Staphylococcus aureus [20] = assay: Antimicrobial activity against vancomycin-susceptible Staphylococcus aureus assessed as growth inhibition at 4 times MIC; format: functional; set-up: scale not given: the % may be the effect or the level left
Staphylococcus aureus [21] = assay: Antimicrobial activity against vancomycin-susceptible Staphylococcus aureus assessed as growth inhibition at 16 times MIC; format: functional; set-up: scale not given: the % may be the effect or the level left
Staphylococcus aureus [22] = assay: Antimicrobial activity against SCCmec type II vancomycin-intermediate Staphylococcus aureus isolate 4sy39 by broth microdilution method
Staphylococcus aureus [23] = assay: Antimicrobial activity against SCCmec type II vancomycin-intermediate Staphylococcus aureus isolate 4sy32 by broth microdilution method
Staphylococcus aureus [24] = assay: Antimicrobial activity against SCCmec type III vancomycin-intermediate Staphylococcus aureus isolate 5zjsau3 by broth microdilution method
Staphylococcus aureus [25] = assay: Antimicrobial activity against SCCmec type II vancomycin-intermediate Staphylococcus aureus isolate sh06024 by broth microdilution method
Staphylococcus aureus [26] = assay: Antimicrobial activity against SCCmec type III vancomycin-intermediate Staphylococcus aureus isolate gz06040 by broth microdilution method
Staphylococcus aureus [27] = assay: Antimicrobial activity against SCCmec type III vancomycin-intermediate Staphylococcus aureus isolate gz06051 by broth microdilution method
Staphylococcus aureus [28] = assay: Antimicrobial activity against SCCmec type II vancomycin-intermediate Staphylococcus aureus isolate 6zjsau7 by broth microdilution method
Staphylococcus aureus [29] = assay: Antimicrobial activity against SCCmec type III vancomycin-intermediate Staphylococcus aureus isolate bd4768 by broth microdilution method
Staphylococcus aureus [30] = assay: Antimicrobial activity against SCCmec type II vancomycin-intermediate Staphylococcus aureus isolate b2k4781 by broth microdilution method
Staphylococcus aureus [31] = assay: Antimicrobial activity against SCCmec type III vancomycin-intermediate Staphylococcus aureus isolate b3k2345 by broth microdilution method
Staphylococcus aureus [32] = assay: Antimicrobial activity against SCCmec type III vancomycin-intermediate Staphylococcus aureus isolate b2k3421 by broth microdilution method
Staphylococcus aureus [33] = assay: Antimicrobial activity against SCCmec type III vancomycin-intermediate Staphylococcus aureus isolate b3k5923 by broth microdilution method
Staphylococcus aureus [34] = assay: Antimicrobial activity against SCCmec type III vancomycin-intermediate Staphylococcus aureus isolate b4k6307 by broth microdilution method
Staphylococcus aureus [35] = assay: Antimicrobial activity against SCCmec type III vancomycin-intermediate Staphylococcus aureus isolate b5k3529 by broth microdilution method
Staphylococcus aureus [36] = assay: Antimicrobial activity against SCCmec type III vancomycin-intermediate Staphylococcus aureus isolate b5k3578 by broth microdilution method
Staphylococcus aureus [37] = assay: Antimicrobial activity against SCCmec type III vancomycin-intermediate Staphylococcus aureus isolate b6k1642 by broth microdilution method
Staphylococcus aureus [38] = assay: Antimicrobial activity against SCCmec type III vancomycin-intermediate Staphylococcus aureus isolate b6k7974 by broth microdilution method; format: functional; procedure, shortened: as §1
Staphylococcus aureus [39] = assay: Antimicrobial activity against SCCmec type IV vancomycin-intermediate Staphylococcus aureus isolate 06b41 by broth microdilution method; format: functional; procedure, shortened: as §1
Staphylococcus aureus [40] = assay: Antimicrobial activity against SCCmec type III vancomycin-intermediate Staphylococcus aureus isolate 13b16 by broth microdilution method
Staphylococcus aureus [41] = assay: Antimicrobial activity against SCCmec type III vancomycin-intermediate Staphylococcus aureus isolate 11b091 by broth microdilution method
Staphylococcus aureus [42] = assay: Antimicrobial activity against SCCmec type II vancomycin-intermediate Staphylococcus aureus isolate 07b63 by broth microdilution method
Staphylococcus aureus [43] = assay: Antimicrobial activity against SCCmec type III vancomycin-intermediate Staphylococcus aureus isolate 15b52 by broth microdilution method
Staphylococcus aureus [44] = assay: Antimicrobial activity against SCCmec type III vancomycin-intermediate Staphylococcus aureus isolate zj07028 by broth microdilution method
Staphylococcus aureus [45] = assay: Antimicrobial activity against SCCmec type III vancomycin-intermediate Staphylococcus aureus isolate sh07043 by broth microdilution method; format: functional; procedure, shortened: as §1
Staphylococcus aureus [46] = assay: Antimicrobial activity against SCCmec type III vancomycin-intermediate Staphylococcus aureus isolate xa07029 by broth microdilution method
Staphylococcus aureus [47] = assay: Antimicrobial activity against SCCmec type III vancomycin-intermediate Staphylococcus aureus isolate gz07030 by broth microdilution method
Staphylococcus aureus [48] = assay: Antimicrobial activity against SCCmec type III vancomycin-intermediate Staphylococcus aureus isolate gs07022 by broth microdilution method

## CCCCCCCCCC(=O)N[C@@H](Cc1c[nH]c2ccccc12)C(=O)N[C@H](CC(N)=O)C(=O)N[C@@H](CC(=O)O)C(=O)N[C@@H]1C(=O)NCC(=O)N[C@@H](CCCN)C(=O)N[C@@H](CC(=O)O)C(=O)N[C@H](C)C(=O)N[C@@H](CC(=O)O)C(=O)NCC(=O)N[C@H](CO)C(=O)N[C@@H]([C@H](C)CC(=O)O)C(=O)N[C@@H](CC(=O)c2ccccc2N)C(=O)O[C@@H]1C
Staphylococcus aureus [1]
  MIC50: 0.5 µg/mL (≈ 0.309 µM)
  MIC90: 1 µg/mL (≈ 0.617 µM)
Staphylococcus aureus [2]
  MIC: 0.5 µg/mL (≈ 0.309 µM)
Staphylococcus aureus [3]
  Activity: 0%
Staphylococcus aureus [4]
  Activity: 100%
Staphylococcus aureus [5]
  Activity: 14.8%
Staphylococcus aureus [6]
  Activity: 0%
Staphylococcus aureus [7]
  MIC50: 0.5 µg/mL (≈ 0.309 µM)
  MIC90: 0.5 µg/mL (≈ 0.309 µM)
Staphylococcus aureus [8]
  Activity: 0%
Staphylococcus aureus [9]
  Activity: 100%
Staphylococcus aureus [10]
  Activity: 88.9%
Staphylococcus aureus [11]
  Activity: 100%
Staphylococcus aureus [12]
  Activity: 100%
Staphylococcus aureus [13]
  Activity: 100%
Staphylococcus aureus [14]
  Activity: 100%
Staphylococcus aureus [15]
  Activity: 0.58%
Staphylococcus aureus [16]
  Activity: 10.7%
Staphylococcus aureus [17]
  Activity: 95.1%
Staphylococcus aureus [18]
  Activity: 100%
Staphylococcus aureus [19]
  Activity: 100%
Staphylococcus aureus [20]
  Activity: 100%
Staphylococcus aureus [21]
  Activity: 100%
Staphylococcus aureus [22]
  MIC: 0.5 µg/mL (≈ 0.309 µM)
Staphylococcus aureus [23]
  MIC: 0.5 µg/mL (≈ 0.309 µM)
Staphylococcus aureus [24]
  MIC: 0.5 µg/mL (≈ 0.309 µM)
Staphylococcus aureus [25]
  MIC: 0.5 µg/mL (≈ 0.309 µM)
Staphylococcus aureus [26]
  MIC: 0.5 µg/mL (≈ 0.309 µM)
Staphylococcus aureus [27]
  MIC: 0.25 µg/mL (≈ 0.154 µM)
Staphylococcus aureus [28]
  MIC: 0.25 µg/mL (≈ 0.154 µM)
Staphylococcus aureus [29]
  MIC: 0.5 µg/mL (≈ 0.309 µM)
Staphylococcus aureus [30]
  MIC: 0.5 µg/mL (≈ 0.309 µM)
Staphylococcus aureus [31]
  MIC: 0.5 µg/mL (≈ 0.309 µM)
Staphylococcus aureus [32]
  MIC: 0.5 µg/mL (≈ 0.309 µM)
Staphylococcus aureus [33]
  MIC: 0.25 µg/mL (≈ 0.154 µM)
Staphylococcus aureus [34]
  MIC: 0.25 µg/mL (≈ 0.154 µM)
Staphylococcus aureus [35]
  MIC: 0.5 µg/mL (≈ 0.309 µM)
Staphylococcus aureus [36]
  MIC: 0.5 µg/mL (≈ 0.309 µM)
Staphylococcus aureus [37]
  MIC: 0.5 µg/mL (≈ 0.309 µM)
Staphylococcus aureus [38]
  MIC: 1 µg/mL (≈ 0.617 µM)
Staphylococcus aureus [39]
  MIC: 1 µg/mL (≈ 0.617 µM)
Staphylococcus aureus [40]
  MIC: 0.5 µg/mL (≈ 0.309 µM)
Staphylococcus aureus [41]
  MIC: 0.5 µg/mL (≈ 0.309 µM)
Staphylococcus aureus [42]
  MIC: 0.5 µg/mL (≈ 0.309 µM)
Staphylococcus aureus [43]
  MIC: 0.5 µg/mL (≈ 0.309 µM)
Staphylococcus aureus [44]
  MIC: 0.5 µg/mL (≈ 0.309 µM)
Staphylococcus aureus [45]
  MIC: 1 µg/mL (≈ 0.617 µM)
Staphylococcus aureus [46]
  MIC: 0.5 µg/mL (≈ 0.309 µM)
Staphylococcus aureus [47]
  MIC: 0.5 µg/mL (≈ 0.309 µM)
Staphylococcus aureus [48]
  MIC: 0.5 µg/mL (≈ 0.309 µM)
